According to ChEMBL document CHEMBL3352255, “Tailor-made fluorescent trilobolide to study its biological relevance” (J Med Chem, 2014):
Active and inactive are the calls of the source. No cut-off for these calls is given here.

Assays:
LNCaP [1] = experiment: Cytotoxicity against human LNCAP cells after 24 hrs by WST-1 assay; format: functional, cell-based
Outline: (§1)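 Dark cytotoxicity (no light exposure) by WST-1 tetrazolium-to-formazan conversion reflecting metabolic activity; compounds tested at concentrations up to 50 μM for 24, 48 or 72 h; IC50 taken as concentration giving 50% inhibition of cell viability.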

LNCaP [2] = experiment: Cytotoxicity against human LNCAP cells after 48 hrs by WST-1 assay; format: functional, cell-based; outline: as §1
LNCaP [3] = experiment: Cytotoxicity against human LNCAP cells after 72 hrs by WST-1 assay; format: functional, cell-based; outline: as §1
[4] = Cytotoxicity against human PC3 cells after 24 hrs by WST-1 assay; format: functional, cell-based; settings: PC-3, 24 h; outline: as §1
[5] = Cytotoxicity against human PC3 cells after 48 hrs by WST-1 assay; format: functional, cell-based; settings: PC-3, 48 h; outline: as §1
[6] = Cytotoxicity against human PC3 cells after 72 hrs by WST-1 assay; format: functional, cell-based; settings: PC-3, 72 h; outline: as §1
C2C12 [7] = experiment: Cytotoxicity against mouse C2C12 cells after 24 hrs by WST-1 assay; format: functional, cell-based; settings: C2C12, 24 h; outline: as §1
C2C12 [8] = experiment: Cytotoxicity against mouse C2C12 cells after 48 hrs by WST-1 assay; format: functional, cell-based; settings: C2C12, 48 h; outline: as §1
C2C12 [9] = experiment: Cytotoxicity against mouse C2C12 cells after 72 hrs by WST-1 assay; format: functional, cell-based; settings: C2C12, 72 h; outline: as §1
U2OS [10] = experiment: Cytotoxicity against human U2OS cells after 24 hrs by WST-1 assay; format: functional, cell-based; outline: as §1
U2OS [11] = experiment: Cytotoxicity against human U2OS cells after 48 hrs by WST-1 assay; format: functional, cell-based; outline: as §1
U2OS [12] = experiment: Cytotoxicity against human U2OS cells after 72 hrs by WST-1 assay; format: functional, cell-based; outline: as §1
MCF7 [13] = experiment: Cytotoxicity against human MCF7 cells after 24 hrs by WST-1 assay; format: functional, cell-based; settings: MCF7, 24 h; outline: as §1
MCF7 [14] = experiment: Cytotoxicity against human MCF7 cells after 48 hrs by WST-1 assay; format: functional, cell-based; settings: MCF7, 48 h; outline: as §1
MCF7 [15] = experiment: Cytotoxicity against human MCF7 cells after 72 hrs by WST-1 assay; format: functional, cell-based; settings: MCF7, 72 h; outline: as §1
[16] = Cytotoxicity against human MIAPaCa2 cells after 24 hrs by WST-1 assay; format: functional, cell-based; settings: MIA PaCa-2, 24 h; outline: as §1
[17] = Cytotoxicity against human MIAPaCa2 cells after 48 hrs by WST-1 assay; format: functional, cell-based; settings: MIA PaCa-2, 48 h; outline: as §1
[18] = Cytotoxicity against human MIAPaCa2 cells after 72 hrs by WST-1 assay; format: functional, cell-based; settings: MIA PaCa-2, 72 h; outline: as §1
HT-29 [19] = experiment: Cytotoxicity against human HT-29 cells after 24 hrs by WST-1 assay; format: functional, cell-based; settings: HT-29, 24 h; outline: as §1
HT-29 [20] = experiment: Cytotoxicity against human HT-29 cells after 48 hrs by WST-1 assay; format: functional, cell-based; settings: HT-29, 48 h; outline: as §1
HT-29 [21] = experiment: Cytotoxicity against human HT-29 cells after 72 hrs by WST-1 assay; format: functional, cell-based; settings: HT-29, 72 h; outline: as §1
[22] = Cytotoxicity against rat peritoneal cells assessed as reduction in cell viability at 40 uM after 24 hrs by WST-1 assay; format: cell-based
Rattus norvegicus [23] = organism: Rattus norvegicus; experiment: Induction of LPS-induced NO production in rat peritoneal cells after 24 hrs using DAR-2 probe by fluorescence assay; format: functional, cell-based
U2OS [24] = experiment: Cellular uptake in human U2OS cells at 5 uM after 24 hrs by fluorescence microscopy; format: ADME, cell-based
Outline: (§2)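 Live-cell fluorescence microscopy of Bodipy-labelled conjugates (green emission), 5 μM, uptake followed at 10, 20, 40 min and 1, 3, 5, 24 h. Cells stained with Bodipy dye alone served as control for dye-driven localization.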

[25] = Cellular uptake in human PC3 cells at 5 uM after 24 hrs by fluorescence microscopy; format: ADME, cell-based; settings: pc-3, 24 h; outline: as §2
LNCaP [26] = experiment: Cellular uptake in human LNCAP cells at 5 uM after 24 hrs by fluorescence microscopy; format: ADME, cell-based; outline: as §2
MCF7 [27] = experiment: Cellular uptake in human MCF7 cells at 5 uM after 24 hrs by fluorescence microscopy; format: ADME, cell-based; settings: mcf7, 24 h
HeLa = experiment: Cellular uptake in human HeLa cells at 5 uM after 24 hrs by fluorescence microscopy; format: ADME, cell-based; outline: as §2
[28] = Cellular uptake in human MIAPaCa2 cells at 5 uM after 24 hrs by fluorescence microscopy; format: ADME, cell-based; settings: mia paca-2, 24 h; outline: as §2
A549 = experiment: Cellular uptake in human A549 cells at 5 uM after 24 hrs by fluorescence microscopy; format: ADME, cell-based; settings: a549, 24 h; outline: as §2
C2C12 [29] = experiment: Cellular uptake in mouse C2C12 cells at 5 uM after 24 hrs by fluorescence microscopy; format: ADME, cell-based; settings: c2c12, 24 h; outline: as §2
[30] = Cellular uptake in HEK293T cells at 5 uM after 24 hrs by fluorescence microscopy; format: ADME, cell-based; settings: human, hek-293t; outline: as §2
[31] = Cytotoxicity against rat peritoneal cells assessed as reduction in cell viability at 40 uM after 24 hrs by WST-1 assay
Rattus norvegicus [32] = organism: Rattus norvegicus; experiment: Induction of TNFalpha production in rat peritoneal cells at 0.01 to 40 uM after 24 hrs by ELISA; format: functional, cell-based

| Compound | IC50 (LNCaP [1]) | IC50 (LNCaP [2]) | IC50 (LNCaP [3]) | IC50 [4] | IC50 [5] | IC50 [6] | IC50 (C2C12 [7]) | IC50 (C2C12 [8]) | IC50 (C2C12 [9]) | IC50 (U2OS [10]) | IC50 (U2OS [11]) | IC50 (U2OS [12]) | IC50 (MCF7 [13]) | IC50 (MCF7 [14]) | IC50 (MCF7 [15]) | IC50 [16] | IC50 [17] | IC50 [18] | IC50 (HT-29 [19]) | IC50 (HT-29 [20]) | other results |
| --- | --- | --- | --- | --- | --- | --- | --- | --- | --- | --- | --- | --- | --- | --- | --- | --- | --- | --- | --- | --- | --- |
| C/C=C(/C)C(=O)O[C@@H]1C[C@H]2C(=C1C)[C@@H]1OC(=O)[C@@](C)(O)[C@@]1(O)[C@@H](OC(=O)Cn1cc(COc3ccc(C4=C5C=CC=[N+]5[B-](F)(F)n5cccc54)cc3)nn1)C[C@]2(C)OC(C)=O | > 50 µM | 3.5 µM | > 50 µM | 2.2 µM | 2.9 µM | 3.2 µM | > 50 µM | > 50 µM | > 50 µM | > 50 µM | > 50 µM | > 50 µM | > 50 µM | > 50 µM | > 50 µM | > 50 µM | > 50 µM | > 50 µM | > 50 µM | > 50 µM | IC50 (HT-29 [21]): > 50 µM; Activity [22]: Non-toxic; Activity (Rattus norvegicus [23]): Dose-dependent effect; Drug uptake (U2OS [24]): Not Active; Drug uptake [25]: Not Active; Drug uptake (LNCaP [26]): Not Active; Drug uptake (MCF7 [27]): Not Active; Drug uptake (HeLa): Not Active; Drug uptake [28]: Not Active; Drug uptake (A549): Not Active; Drug uptake (C2C12 [29]): Not Active; Drug uptake [30]: Not Active; Activity [31]: Non-toxic |
| C/C=C(/C)C(=O)O[C@@H]1C[C@H]2C(=C1C)[C@@H]1OC(=O)[C@@](C)(O)[C@@]1(O)[C@@H](OC(=O)CCOCCOCCOCCOCCOCCOCCOCCOCCOCCOCCn1cc(COc3ccc(C4=C5C=CC=[N+]5[B-](F)(F)n5cccc54)cc3)nn1)C[C@]2(C)OC(C)=O | > 50 µM | > 50 µM | > 50 µM | > 50 µM | > 50 µM | > 50 µM | > 50 µM | > 50 µM | > 50 µM | > 50 µM | > 50 µM | > 50 µM | > 50 µM | 48 µM | 47.3 µM | > 50 µM | 50 µM | 41.1 µM | > 50 µM | > 50 µM | IC50 (HT-29 [21]): > 50 µM; Activity [22]: Non-toxic; Activity (Rattus norvegicus [23]): Dose-dependent effect; Drug uptake (U2OS [24]): Not Active; Drug uptake [25]: Not Active; Drug uptake (LNCaP [26]): Not Active; Drug uptake (MCF7 [27]): Not Active; Drug uptake (HeLa): Not Active; Drug uptake [28]: Not Active; Drug uptake (A549): Not Active; Drug uptake (C2C12 [29]): Not Active; Drug uptake [30]: Not Active; Activity [31]: Non-toxic |
| F[B-]1(F)n2cccc2C=C2C=CC=[N+]21 | > 50 µM | > 50 µM | > 50 µM | 1.5 µM | 3.1 µM | 5.6 µM | > 50 µM | > 50 µM | > 50 µM | > 50 µM | > 50 µM | > 50 µM | > 50 µM | > 50 µM | > 50 µM | > 50 µM | > 50 µM | > 50 µM | > 50 µM | > 50 µM | IC50 (HT-29 [21]): > 50 µM; Activity (Rattus norvegicus [23]): inactive; Activity (Rattus norvegicus [32]): inactive |
| C/C=C(/C)C(=O)O[C@@H]1C[C@H]2C(=C1C)[C@@H]1OC(=O)[C@@](C)(O)[C@@]1(O)[C@@H](OC(=O)CCOCCOCCOCCOCCn1cc(COCCOCCOCCOCCNC(=O)CCOCCOCCOCCOCCn3cc(COc4ccc(C5=C6C=CC=[N+]6[B-](F)(F)n6cccc65)cc4)nn3)nn1)C[C@]2(C)OC(C)=O | > 50 µM | > 50 µM | > 50 µM | > 50 µM | > 50 µM | > 50 µM | > 50 µM | > 50 µM | > 50 µM | > 50 µM | > 50 µM | > 50 µM | > 50 µM | > 50 µM | > 50 µM | > 50 µM | > 50 µM | > 50 µM | > 50 µM | > 50 µM | IC50 (HT-29 [21]): > 50 µM; Activity [22]: Non-toxic; Activity (Rattus norvegicus [23]): Dose-dependent effect; Drug uptake (U2OS [24]): Not Active; Drug uptake [25]: Not Active; Drug uptake (LNCaP [26]): Not Active; Drug uptake (MCF7 [27]): Not Active; Drug uptake (HeLa): Not Active; Drug uptake [28]: Not Active; Drug uptake (A549): Not Active; Drug uptake (C2C12 [29]): Not Active; Drug uptake [30]: Not Active; Activity [31]: Non-toxic |
